EWS-Fli inh = EWS/Fli-driven NR0B1 reporter inhibitors, primary screen, A673 cells, NR0B1 luciferase, luminescence, MLPCN library | inhibition, % at 12.6 µM | viability-normalised | hit rate 0.67% among 350,000;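 active = mean inhibition of at least 50% after viability correction, with every replicate also passing that limit; inconclusive = mean reaches 50% but only one of two replicates passes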;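 note: firefly luciferase signal divided by Alamar Blue viability fluorescence both relative to DMSO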
TWEAK-Fn14 inh = inhibitors of TWEAK-Fn14 signaling, primary screen, luciferase reporter cells, uHTS; inhibition, % at 10 µM; TWEAK-stimulated Fn14 reporter cells, luciferase luminescence, 8 h; AID 1159606, 2016; hit rate 2% among 360,000; in the data active = inhibition above about 50%
LGR2 antag = inhibitors of bursicon-induced LGR2 CRE-luciferase signal, primary screen, cell-based, HEK293, CRE-luciferase reporter, bursicon stimulation | Drosophila bursicon receptor LGR2 (rickets) | bursicon-stimulated, 4 h | inhibition, % at 9.99 µM | hit rate 0.35% among 380,000 | AID 720647, 2013;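 active = drop in luminescence signal, shown as inhibition above about 50% in the replicate tests, limit read from the data, passing the limit was not always enough; inconclusive = probably only some replicates passing the limit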;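 note: agonist challenge used bursicon conditioned medium at about half maximal strength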
FN deposition inh = inhibitors of fibronectin matrix deposition, primary screen, AH1F cells, Alexa488-fibronectin fluorescence, plate reader | hit rate 0.086% among 350,000 | inhibition, % at 12.6 µM | AH1F fibroblasts, overnight;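 active = mean inhibition across replicates of 30% or more, regardless of how many single replicates reach that level; inconclusive = mean under 30% yet at least half of replicates reach 30%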;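 note: positive control wells lacked labelled fibronectin entirely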
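Material – AH1F fibroblast monolayer, labelled fibronectin deposition · Reagent – labelled fibronectin 24 nM · Timing – 1 h adhesion, overnight exposure · Measured by – fluorescence at 485 nm excitation, 525 nm emission · Read-out – inhibition of fibronectin deposition signal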
TROY signal inh = inhibitors of TROY-driven NF-kB signaling, primary screen, Q293 LMP1-TROYcd cells, NF-kB luciferase, uHTS; hit rate 0.98% among 360,000; AID 1347056, 2019; Q293 LMP1-TROYcd NF-kB luciferase reporter, 4 h; inhibition, % at 10 µM;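 active = compounds whose plate-normalised and pattern-corrected inhibition of the luciferase reporter signal at the single screening dose is 50% or more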
Xi reactivation = activators of inactive X chromosome reactivation, primary screen, imaging, XiGFP fibroblasts, GFP high-content imaging, set 2; XiGFP mouse fibroblasts, % GFP-positive cells imaging, 3 d; cells co-treated with 5-aza-dC sensitizer; scaled so ellipticine positive control = 100%; activation, % at 7.58 µM; hit rate 0.055% among 360,000; AID 743238, 2013;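 active = mean normalized replicate activation at least 10% and every replicate at or above 10%; inconclusive = only one of the two criteria met; inactive = mean below 10% and not all replicates reach 10%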;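 note: 0% = median of on-plate neutral control wells and 100% = ellipticine 6 µM median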
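Schedule: 3 d treatment, 15 min room-temperature fixation; system: 68-5-11 XiGFP fibroblast line; buffer or medium: DMEM plus 5-aza-dC sensitizer; control set: ellipticine 6 µM positive control; compound: one concentration, pinned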
* hit, by the source's call; ? = inconclusive; / = no result shown; ! = repeats disagree. In the library only some 2.3% were active in any assay of this set; here they are far more common.

SMILES	EWS-Fli inh	TWEAK-Fn14 inh	LGR2 antag	FN deposition inh	TROY signal inh	Xi reactivation
Nc1c(S(=O)(=O)c2cccs2)c2nc3ccccc3nc2n1Cc1ccccc1	/	17	/	6	41	/
COC(=O)c1ccccc1S(=O)(=O)NNC(=O)Nc1ccccc1	25	69*	58*	-2	33	0
CC(=O)N1N=C(c2cccc(NS(=O)(=O)c3ccc(C)cc3)c2)CC1c1ccco1 (stereo unspecified)	/	17	-2	3	6	0
Cc1ccc(C(=O)N2CC=C(c3ccccc3)CC2)s1	-18	-32	16	-6	-56	0
COCC(=O)N1C[C@@H](C)[C@H](OC)CN(C)C(=O)c2ccc(NC(=O)Nc3cccc(F)c3)cc2OC[C@H]1C	-9	/	-13	-1	/	0
COc1cccc(OCc2ccc(C(=O)NCC3CCCO3)cc2)c1 (stereo unspecified)	/	63*	31	0	52*	0
CC(C)CNC(=O)Cn1c(=O)c2c(ncn2CC(C)C)n(Cc2ccccc2)c1=O	-5	6	7	-3	4	0
COc1ccc(/C=N/N2C(=O)CSC2=S)cc1	/	-9	/	/	-25	/
COC(=O)c1cccc(-c2ccc(C(c3c(C)[nH][nH]c3=O)c3c(C)[nH][nH]c3=O)o2)c1	-14	8	-2	-1	82*	0
Cc1cc2[nH]c3c(c[n+](C)c4ccccc34)c2cc1C	82*	-149	100*	6	26	0
O=C(Nc1ccc2c(c1)OCCO2)c1ccc(Cl)cc1Cl	16	33	52*	2	-42	0
COc1ccc(NC(=O)N(C)C[C@@H]2Oc3ncc(-c4cccnc4)cc3C(=O)N([C@H](C)CO)C[C@@H]2C)cc1	-2	/	-3	/	/	1
COc1ccc(O)c(C=Nc2cc(NC(C)=O)c(Cl)cc2Cl)c1	3	6	/	6	-14	0
O=C(/C=C/c1ccc(Cl)cc1Cl)Nc1cccc(S(=O)(=O)NC2=NCCC2)c1	35	26	?	33*	-9	0
COc1ccc(S(=O)(=O)Nc2ccc3c(c2)C(=O)N([C@H](C)CO)C[C@@H](C)[C@@H](CN(C)Cc2ccc(C(=O)O)cc2)O3)cc1	-7	/	9	-4	/	0
CCn1c(SCC(=O)c2cc(C)n(CC3CCCO3)c2C)nc2ccccc21 (stereo unspecified)	/	-5	/	3	6	/
NC(=O)C(C(=O)/C=C/c1ccc(Cl)cc1)=C1SCCS1	-8	51*	25	13	-2	1
CCn1cc(C(=O)NC(=S)Nc2sc3c(c2C(=O)OC)CCCCCC3)cn1	/	-19	8	3	71*	1
O=C(NC(=C(Cl)Cl)S(=O)(=O)c1ccc(Cl)cc1)c1ccccc1	20	96*	27	3	13	0
COc1cccc(/C=N/NC(=O)c2ccc(=O)n(C)c2)c1OC	6	7	-20	5	5	0
O=C1C2CC=CCC2C(=O)N1c1ccc(NCCc2ccc(Cl)cc2)c([N+](=O)[O-])c1 (stereo unspecified)	2	15	/	-9	-16	0
O=C(/C=C/c1cccs1)NC(=S)NNC(=O)c1ccccc1O	52*	48	14	19	38	1
CC1(C(=O)Nc2ccc3c(c2)OCCO3)CCN1C(=O)c1ccccc1CCc1ccccc1 (stereo unspecified)	19	69*	11	-5	35	0
CCCN1[C@@H]2c3ccc(C4=CCCCC4)c(=O)n3C[C@@H]2[C@@H](CO)[C@@H]1C(=O)N(C)C	4	/	7	/	/	0
COc1cccc(-c2ccc3n(c2=O)C[C@@H]2[C@@H](CO)[C@H](C(=O)N(C)C)N(C(=O)C4CCC4)[C@H]32)c1	9	/	9	/	/	0
SMILES	EWS-Fli inh	TWEAK-Fn14 inh	LGR2 antag	FN deposition inh	TROY signal inh	Xi reactivation
Cc1cc(C)nc(SCCC(=O)Nc2ccccc2C)n1	/	106*	/	/	-18	/
Cc1cc(NC(=O)CSc2nc(-c3cccs3)nc3ccccc23)no1	58*	-31	-17	20	20	3
CCOC(=O)c1c(C)[nH]c(C(=O)COC(=O)CNC(=O)C2CCCCC2)c1C	/	10	-13	5	69*	/
Cc1cccc(N2CC(C(=O)Nc3ccc4c(c3)OCCO4)CC2=O)c1C (stereo unspecified)	10	63*	5	3	34	0
O=C(NC1CC1)c1cccc2c1C(=O)c1ccc(N3CCC(Cc4ccccc4)CC3)cc1S2(=O)=O	20	63*	31	-18	30	0
CNC[C@@H]1OCCCC[C@H](C)Oc2ccc(NC(=O)NC(C)C)cc2C(=O)N([C@H](C)CO)C[C@H]1C	/	/	18	5	/	0
O=C(OCc1ccccc1)c1ccc(NCc2cc(O)ccc2O)cc1	62*	107*	54*	29	58*	0
Clc1ccc(Nc2ncnc3c2cnn3-c2ccccc2)cc1	-161	46	-17	-8	-12	0
CC(=O)Nc1cc(N=Cc2ccc(O)cc2O)c(Cl)cc1Cl	/	99*	/	/	30	/
COc1cc2c(cc1OC)CN(Cc1nc3ccsc3c(=O)[nH]1)CC2	/	77*	/	1	5	/
COc1ccccc1CN(C)C[C@@H]1OCc2ccccc2-c2c(n(C)c3ccccc23)C(=O)N([C@@H](C)CO)C[C@@H]1C	-2	/	-12	7	/	0
COc1cccc(S(=O)(=O)N[C@@H]2CC[C@H](CCn3cc(-c4ccccn4)nn3)O[C@@H]2CO)c1	4	/	-14	/	/	0
COC(=O)c1sc(-c2ccc(C(C)(C)C)cc2)cc1NC(=O)c1ccccc1C(=O)O	9	-8	-100	-13	52*	?
COc1ccc(NC(=O)Nc2ccc3c(c2)C(=O)N([C@H](C)CO)C[C@@H](C)[C@H](CN(C)Cc2ccc(C(F)(F)F)cc2)OCCCC[C@H](C)O3)cc1	61*	/	12	-4	/	0
Cc1ccccc1CS(=O)(=O)c1ncc(Cl)c(C(=O)Nc2ccc(F)cc2)n1	56*	82*	22	39*	78*	0
O=[N+]([O-])c1ccc(-c2c(O)c3ccccc3c3nc4ccccc4nc23)cc1	4	22	1	3	54*	0
COc1ccc(-c2cc(C(=O)Nc3ccc(C)c(C)c3)no2)cc1	-5	-17	0	-11	0	0
NC(=S)N/N=C/c1coc2cc(Br)ccc2c1=O	7	13	1	3	-17	0

Compound activity (PubChem)
